A1 apoptosis 2 = A1 inhibition read as caspase activation; caspase activation, % (no concentration beside the values); MEF A1-2A-BIM cells, caspase-Glo luminescence, 3 h; percent of clofoctol response, DMSO zero; 24,000 tested, under 10 active; in the data active = caspase activation above about 5.9%; inconclusive = no clear call, values can overlap the other calls; inactive = below about 2.2%
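Material: A1-2A-BIM-expressing MEF cells. Buffer or medium: RPMI-1640 plus 10% FBS. Incubation: cells settled overnight, compound exposure 3 h at 37 °C, 5% CO2. Signal: Caspase-Glo 3/7 luminescence, 1 h at room temperature.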
INS-1E rescue = INS-1E beta cell protection from cytokine death | INS-1E cytokine-induced death, ATP luminescence, 48 h; normalised: neutral wells 0, positive control 100 | protection from cytokine-induced ATP loss, % at 10 µM | 20,000 tested, 0.1% active | AID 488910;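 active = mean replicate protection from cytokine-induced ATP loss at least 50% and at least 75% of replicates each reaching 50%; inconclusive = meets only one of the two criteria, mean or replicate share; inactive = fails both the mean and replicate share criteria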
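Test system: INS-1E rat cells | Quantity: 8000 cells per well | Medium: Phenol-red-free RPMI with 5% fetal bovine serum | Reagent: Cytokine cocktail of IFN-γ, TNF-α and IL-1β | Doses: One compound concentration, pin transfer | Timing: 48 h co-treatment, 10 min post-lysis read | Technique: Luminescent ATP assay (CellTiter-Glo)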
T cruzi intra = blocks T. cruzi growth inside host cells | intracellular Trypanosoma cruzi in host cells, plate reader | AID 651903 | 22,000 tested, 4.9% active | activity score (inhibition), % at 5.01 µM; in the data active = activity score above about 55%; inconclusive = no clear call, values can overlap the other calls;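 also: parasites and compound incubated about four days before reading; 0% = median of neutral control wells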
Active calls of the source: *. The full list was thinned out, with hits kept by preference.

C[C@H]1CN([C@@H](C)CO)C(=O)c2cccc(NC(=O)c3ccncc3)c2O[C@@H]1CN(C)Cc1ccncc1 was read as INS-1E rescue 5 and T cruzi intra -17.
C[C@@H]1CN([C@H](C)CO)C(=O)Cc2cc(NS(=O)(=O)c3ccc(Cl)cc3)ccc2O[C@H]1CN(C)Cc1ccc2c(c1)OCO2 was read as A1 apoptosis 2 1, INS-1E rescue -6 and T cruzi intra 64*.
Screening COC(=O)CCCCCCC(=O)N/N=C/c1ccccc1OCCO returned A1 apoptosis 2 1, INS-1E rescue 5 and T cruzi intra -9.
For COc1ccc(S(=O)(=O)Nc2ccc3c(c2)CC(=O)N([C@H](C)CO)C[C@@H](C)[C@@H](CN(C)Cc2ccccc2)O3)cc1 the results were A1 apoptosis 2 0, INS-1E rescue -6 and T cruzi intra 63*.
Screening Cc1ccc(S(=O)(=O)Nc2ccc3c(c2)CC(=O)N([C@@H](C)CO)C[C@@H](C)[C@@H](CN(C)Cc2ccc(Cl)c(Cl)c2)O3)cc1 returned A1 apoptosis 2 1, INS-1E rescue -30 and T cruzi intra 59*.
COc1ccc(NC(=O)Nc2ccc3c(c2)CC(=O)N([C@H](C)CO)C[C@H](C)[C@@H](CN(C)S(=O)(=O)c2ccc(C)cc2)O3)cc1 was read as A1 apoptosis 2 -1.
For C[C@H](CO)N1C[C@H](C)[C@H](CN(C)Cc2ccc(Oc3ccccc3)cc2)Oc2ccc(NC(=O)Nc3ccc(F)cc3)cc2CC1=O the results were INS-1E rescue -52 and T cruzi intra 62*.
For COc1ccc(CN(C)C[C@@H]2Oc3ccc(NS(=O)(=O)c4c(C)noc4C)cc3C(=O)N([C@@H](C)CO)C[C@H]2C)cc1 the results were INS-1E rescue -8 and T cruzi intra 11.
For C[C@@H]1CN([C@@H](C)CO)C(=O)Cc2cc(NS(=O)(=O)c3ccc(Cl)cc3)ccc2O[C@@H]1CN(C)Cc1ccc(-c2ccccc2)cc1 the results were INS-1E rescue 5 and T cruzi intra 34.
C[C@H](CO)N1C[C@H](C)[C@H](CN(C)C(=O)Nc2ccccc2)Oc2ncc(C#Cc3ccc(C(F)(F)F)cc3)cc2C1=O was read as A1 apoptosis 2 0 and T cruzi intra 83*.
Screening COc1ccc(NC(=O)Nc2ccc3c(c2)CC(=O)N([C@@H](C)CO)C[C@H](C)[C@@H](CN(C)Cc2ccc(C(F)(F)F)cc2)O3)cc1 returned INS-1E rescue -19 and T cruzi intra 74*.
C[C@@H]1CN([C@H](C)CO)C(=O)Cc2cc(NC(=O)Nc3ccc(F)cc3)ccc2O[C@@H]1CN(C)Cc1ccc(C(F)(F)F)cc1 was read as A1 apoptosis 2 1, INS-1E rescue -76 and T cruzi intra 60*.
C[C@@H]1CN([C@@H](C)CO)C(=O)c2cccc(NC(=O)c3ccncc3)c2O[C@@H]1CN(C)C(=O)Nc1ccc(F)cc1 was read as A1 apoptosis 2 1, INS-1E rescue 10 and T cruzi intra -7.
`CNC[C@@H]1Oc2ncc(-c3cc4ccccc4o3)cc2C(=O)N([C@H](C)CO)C[C@@H]1C` gave A1 apoptosis 2 -1 and T cruzi intra 79*.
`C[C@@H]1CN([C@H](C)CO)C(=O)c2cccc(NC(=O)NC3CCCCC3)c2O[C@@H]1CN(C)Cc1ccc(Oc2ccccc2)cc1` gave A1 apoptosis 2 -1, INS-1E rescue -55 and T cruzi intra 64*.
For C[C@@H]1CN([C@H](C)CO)C(=O)Cc2cc(NC(=O)Cc3ccccc3)ccc2O[C@H]1CN(C)Cc1ccc(-c2ccccc2)cc1 the results were INS-1E rescue 0 and T cruzi intra 65*.
Screening C[C@@H]1CN([C@H](C)CO)C(=O)c2cc(NC(=O)Nc3ccc(C(F)(F)F)cc3)ccc2O[C@@H]1CN(C)Cc1ccc(C(F)(F)F)cc1 returned INS-1E rescue -27 and T cruzi intra 25.
For C[C@H](CO)N1C[C@H](C)[C@H](CN(C)CC2CCCCC2)Oc2c(NC(=O)CCCCCC(=O)Nc3ccccc3N)cccc2C1=O the results were A1 apoptosis 2 -1, INS-1E rescue 6 and T cruzi intra 39.
For C[C@H]1CN([C@@H](C)CO)C(=O)c2cc(NC(=O)Cc3cn(C)c4ccccc34)ccc2O[C@H]1CN(C)Cc1ccc(C(F)(F)F)cc1 the results were A1 apoptosis 2 0 and T cruzi intra 43*.
`C[C@@H]1CN([C@H](C)CO)C(=O)Cc2cc(NC(=O)C3CCCCC3)ccc2O[C@@H]1CN(C)Cc1ccc(-c2ccccc2)cc1` gave A1 apoptosis 2 2, INS-1E rescue -77 and T cruzi intra inconclusive.
Screening C#CCNC(=O)C1=C[C@H](c2cn(C(C)=O)c3ccccc23)C[C@H](OCCCCO)O1 returned A1 apoptosis 2 1.
Screening Cc1ccc(S(=O)(=O)Nc2ccc3c(c2)C(=O)N([C@@H](C)CO)C[C@H](C)[C@@H](CN(C)Cc2ccc(Cl)c(Cl)c2)O3)cc1 returned INS-1E rescue 0 and T cruzi intra 32.
C[C@H]1CN([C@@H](C)CO)C(=O)c2cc(NC(=O)Nc3ccccc3)ccc2O[C@H]1CN(C)Cc1ccc(C(=O)Nc2ccccc2N)cc1 was read as INS-1E rescue -7 and T cruzi intra 54.
`C[C@@H]1CN([C@@H](C)CO)C(=O)Cc2cc(NC(=O)Nc3ccc4c(c3)OCO4)ccc2O[C@@H]1CN(C)Cc1ccc(-c2ccccc2)cc1` gave A1 apoptosis 2 1, INS-1E rescue -4 and T cruzi intra 64*.
For C[C@H](CO)N1C[C@H](C)[C@@H](CN(C)Cc2ccc(C(F)(F)F)cc2)Oc2ccc(NS(=O)(=O)c3ccc(Cl)cc3)cc2CC1=O the results were A1 apoptosis 2 0.
Screening C[C@H](CO)N1C[C@H](C)[C@@H](CN(C)CC2CCCCC2)Oc2c(NC(=O)c3nc4ccccc4s3)cccc2C1=O returned INS-1E rescue -41 and T cruzi intra 64*.
COC(=O)CCCCCCC(=O)N/N=C/c1ccccc1[N+](=O)[O-] was read as A1 apoptosis 2 -2, INS-1E rescue 9 and T cruzi intra -18.
Screening COc1ccc(NC(=O)N(C)C[C@@H]2Oc3ncc(C#Cc4ccc(C(F)(F)F)cc4)cc3C(=O)N([C@H](C)CO)C[C@@H]2C)cc1 returned A1 apoptosis 2 0 and T cruzi intra 83*.
For O=C(CCCCCC(=O)Nc1ccccc1O)N/N=C/c1cccc(O)c1 the results were A1 apoptosis 2 2, INS-1E rescue 10 and T cruzi intra -9.
For C[C@@H]1CN([C@H](C)CO)C(=O)Cc2cc(NC(=O)C3CCCCC3)ccc2O[C@H]1CN(C)Cc1ccc(Cl)c(Cl)c1 the results were INS-1E rescue -31 and T cruzi intra 50.
CCCCCCC/C=N/NC(=O)c1ccccc1O was read as A1 apoptosis 2 0, INS-1E rescue -2 and T cruzi intra -10.
O=C(NO)c1cccc(C(=O)N/N=C/C2=CCCCC2)c1 was read as A1 apoptosis 2 -1, INS-1E rescue -4 and T cruzi intra -3.
For O=C(N/N=C/C1=CCCCC1)c1ccccc1O the results were A1 apoptosis 2 -2, INS-1E rescue -4 and T cruzi intra 0.

Screening results as filed in PubChem.
